Measured values from ChEMBL document CHEMBL4219101, “Discovery of 18β-glycyrrhetinic acid conjugated aminobenzothiazole derivatives as Hsp90-Cdc37 interaction disruptors that inhibit cell migration and reverse drug resistance” (Bioorg Med Chem, 2018).

What was measured:
HCT-116 = experiment: Antiproliferative activity against human HCT116 cells after 48 hrs by MTT assay; format: functional, cell-based; settings: HCT-116, 48 h
Outline: (§1)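 Cells in log phase seeded at about 1.0 × 10^5 cells/mL in 96-well plates, left 12 h at 37 °C, 5% CO2. Compounds dissolved in DMSO, added at 2.5, 5, 10, 20 and 50 µM, 48 h exposure. Absorbance read at 570/630 nm dual wavelength. Survival expressed relative to negative control. IC50 by Bliss method (n = 5), tests done in triplicate.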

A549 [1] = experiment: Induction of apoptosis in human A549 cells assessed as late apoptotic cells at 10 uM after 24 hrs by Annexin-V FITC/propidium iodide staining based flow cytometry (reference value: 0.030%)
[2] = molecular target: T1, Heat shock protein HSP90 (Homo sapiens) (UniProt P07900+P08238); experiment: Inhibition of HSP90 in human A549 cells assessed as downregulation of phosphorylated akt expression after 24 hrs by Western blot analysis; format: cell-based
Outline: (§2)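 A549 cells exposed for 24 h, with geldanamycin as comparator. Whole-cell lysates separated by SDS-PAGE and immunoblotted for the named proteins. β-actin used as reference.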

HepG2 = experiment: Antiproliferative activity against human HepG2 cells after 48 hrs by MTT assay; format: functional, cell-based; settings: HepG2, 48 h; outline: as §1
[3] = molecular target: T1, Heat shock protein HSP90 (Homo sapiens); experiment: Inhibition of HSP90 in human A549 cells assessed as induction of HSP70 expression after 24 hrs by Western blot analysis; format: cell-based; outline: as §2
A549 [4] = experiment: Induction of apoptosis in human A549 cells assessed as downregulation of Bcl2 protein expression after 24 hrs by Western blot analysis; format: functional, cell-based
Outline: (§3)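 A549 cells exposed to 5 and 10 µM for 24 h. Lysates cleared at 20000g, protein quantified by BCA and equal amounts run on 12% SDS-PAGE, then transferred to PVDF. Blocked in 5% skim milk in TBST. Probed overnight at 4 °C with antibodies to Bcl-2, Bax, caspase-9, caspase-3 and β-actin (loading reference). Chemiluminescent detection. Three independent experiments.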

A549 [5] = experiment: Induction of apoptosis in human A549 cells assessed as upregulation of Bax protein expression after 24 hrs by Western blot analysis; format: functional, cell-based; outline: as §3
A549 [6] = experiment: Cell cycle arrest in human A549 cells assessed as accumulation at G1 phase at 10 uM after 48 hrs by propidium iodide staining-based flow cytometry (reference value: 70.16%); format: functional
[7] = Antiproliferative activity against human NCI-460 cells after 48 hrs by MTT assay; format: functional, cell-based; settings: NCI-460, 48 h; outline: as §1
[8] = molecular target: T1, Heat shock protein HSP90 (Homo sapiens); experiment: Inhibition of HSP90 in human A549 cells assessed as downregulation of CDK4 expression after 24 hrs by Western blot analysis; format: cell-based; outline: as §2
A549 [9] = experiment: Induction of apoptosis in human A549 cells assessed as increase in number of nuclei containing condensed chromatin at 5 to 10 uM after 24 hrs by Hoechest 33258-staining based fluorescence microscopy; format: functional, cell-based
Outline: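 5.0 × 10^5 A549 cells per well exposed to 5 and 10 µM for 24 h, untreated cells as control. Fixed in 4% paraformaldehyde for 30 min, washed with ice-cold PBS and stained with Hoechst 33258 for 20 min in the dark. Condensed nuclei imaged by fluorescence microscopy at 350 nm excitation and 460 nm emission, 200× magnification.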

A549 [10] = experiment: Induction of apoptosis in human A549 cells assessed as necrotic cells at 5 uM after 24 hrs by Annexin-V FITC/propidium iodide staining based flow cytometry (reference value: 2.32%)
A549 [11] = experiment: Cell cycle arrest in human A549 cells assessed as accumulation at S phase at 5 uM after 48 hrs by propidium iodide staining-based flow cytometry (reference value: 19.62%); format: functional
A549 [12] = experiment: Induction of apoptosis in human A549 cells assessed as upregulation of cleaved caspase-9 protein expression after 24 hrs by Western blot analysis; format: functional, cell-based; outline: as §3
A549 [13] = experiment: Induction of apoptosis in human A549 cells assessed as viable cells at 10 uM after 24 hrs by Annexin-V FITC/propidium iodide staining based flow cytometry (reference value: 97.6%); settings: A549, 24 h
[14] = molecular target: T1, Heat shock protein HSP90 (Homo sapiens); experiment: Inhibition of HSP90 in human A549 cells assessed as induction of HSP27 expression after 24 hrs by Western blot analysis; format: cell-based; outline: as §2
A549 [15] = experiment: Antiproliferative activity against human A549 cells after 48 hrs by MTT assay; format: functional, cell-based; settings: A549, 48 h; outline: as §1
A549 [16] = experiment: Induction of apoptosis in human A549 cells assessed as intracellular ROS levels at 10 uM after 24 hrs by FITC-DCF-DA-fluorescence based flow cytometry (reference value: 0.832%); format: functional
Outline: (§4)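 A549 cells exposed to 5 and 10 µM for 24 h, untreated cells as control. Collected, washed with ice-cold PBS and loaded with DCFH-DA in cell-free medium for 20 min at 37 °C in the dark, then washed. Fluorescence measured by flow cytometry at 485 nm excitation and 538 nm emission. Mean ± S.D. of three independent experiments.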

A549 [17] = experiment: Induction of apoptosis in human A549 cells assessed as increase in intracellular ROS levels after 24 hrs by FITC-DCF-DA-fluorescence based flow cytometry; format: functional, cell-based; outline: as §4
A549 [18] = experiment: Cell cycle arrest in human A549 cells assessed as accumulation at G1 phase at 5 uM after 48 hrs by propidium iodide staining-based flow cytometry (reference value: 70.16%); format: functional

IC50 (HCT-116): 7.97 µM
inhibition [2]: Dose-dependent effect
IC50 (HepG2): 10.6 µM
inhibition [3]: Dose-dependent effect
inhibition [8]: Dose-dependent effect
inhibition [14]: Dose-dependent effect
IC50 (A549 [15]): 4.04 µM
SMILES: CCOC(=O)[C@@]1(C)CC[C@]2(C)CC[C@]3(C)C(=CC(=O)[C@@H]4[C@@]5(C)CC[C@H](OC(=O)CCC(=O)Nc6nc7ccc(F)cc7s6)C(C)(C)[C@@H]5CC[C@]43C)[C@@H]2C1
Activity (A549 [1]): 6.07%
Activity (A549 [4]): Dose-dependent effect
Activity (A549 [5]): Dose-dependent effect
Activity (A549 [6]): 47.14%
IC50 [7]: 7.41 µM
Activity (A549 [9]): Dose-dependent effect
Activity (A549 [10]): 2.18%
Activity (A549 [11]): 34.09%
Activity (A549 [12]): Dose-dependent effect
viability at 10 µM (A549 [13]): 78.8%
Activity (A549 [16]): 67.5%
Activity (A549 [17]): Dose-dependent effect
Activity (A549 [18]): 52.92%
